Laboratory results reported in publication PMC12138345 (RSC Advances, 2025).
Counter-ions that a name gives are not always drawn. Like-named read-outs stand apart in the source and are kept apart here.

Key:
CtPilB = molecular target: T1, CtPilB (Chloracidobacterium thermophilum, UniProt G2LDI3); experiment: CtPilB ATPase malachite green assay; type: biochemical; conditions: for inhibition at 30 µM: read-out: % Inhib. 30 μM; for inhibition at 3 µM: read-out: % Inhib. 3 μM
T1 sequence (G2LDI3 140-614): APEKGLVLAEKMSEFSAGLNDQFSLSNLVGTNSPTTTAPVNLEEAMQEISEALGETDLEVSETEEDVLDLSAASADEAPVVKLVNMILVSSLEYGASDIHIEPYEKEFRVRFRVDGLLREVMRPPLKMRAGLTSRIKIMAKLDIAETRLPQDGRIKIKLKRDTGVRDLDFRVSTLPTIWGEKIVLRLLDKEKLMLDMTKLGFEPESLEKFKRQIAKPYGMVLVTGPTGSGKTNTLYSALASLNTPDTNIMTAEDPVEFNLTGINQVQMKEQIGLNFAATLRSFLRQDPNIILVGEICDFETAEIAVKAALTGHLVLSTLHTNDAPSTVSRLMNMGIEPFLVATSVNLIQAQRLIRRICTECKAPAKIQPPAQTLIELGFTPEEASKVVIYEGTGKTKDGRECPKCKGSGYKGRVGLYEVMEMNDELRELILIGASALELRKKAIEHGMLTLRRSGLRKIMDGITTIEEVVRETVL
How it was run: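 N-terminally truncated CtPilB hexamer (lacking residues 1–139, purified), 3.3 nM, with 1 mM ATP, 2% DMSO and test compound, 54 °C, 30 min. Quenched with 30% TCA; phosphate detected by malachite green/ammonium molybdate, absorbance at 620 nm, room temperature. Screen at 3 and 30 μM with benserazide as benchmark; IC50 from concentration–response fits.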

apyrase = experiment: Apyrase ATPase selectivity assay; type: biochemical; conditions: varying concentrations up to 64 μM; 1 mM ATP, 37 °C, 30 min; p-value > 0.05
How it was run: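 Commercial apyrase (6.7 × 10−7 U μl−1) with 1 mM ATP in 20 mM MES, 50 mM NaCl, 5 mM CaCl2, 1 mM DTT, 2% DMSO, test compound up to 64 μM, 37 °C, 30 min. Stopped with 30% TCA; released phosphate measured by malachite green assay. Biological experiments run in duplicate; concentrations compared statistically.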

| inhibition at 30 µM (CtPilB) [%] | inhibition at 3 µM (CtPilB) [%] | Compound | other results |
| --- | --- | --- | --- |
| 32 ± 4 | – | N[C@H](CO)C(=O)NNCc1ccccc1O [7a, (R)-2-Amino-3-hydroxy-N′-(2-hydroxybenzyl)propanehydrazide hydrochloride] | – |
| 80 ± 16 | 40 ± 26 | N[C@H](CO)C(=O)N/N=C/c1cc(O)ccc1O (mixture of isomers) [8f, (R,E)-2-Amino-N′-(2,5-dihydroxybenzylidene)-3-hydroxypropanehydrazide hydrochloride] | – |
| 40 ± 2 | – | N[C@H](CO)C(=O)NNCc1ccc(O)cc1O [7e, (R)-2-Amino-N′-(2,4-dihydroxybenzyl)-3-hydroxypropanehydrazide hydrochloride] | – |
| 91 ± 8 | 71 ± 4 | Cl.N[C@H](CO)C(=O)N/N=C/c1c(O)ccc(O)c1O [8k, (R,E)-2-Amino-3-hydroxy-N′-(2,3,6-trihydroxybenzylidene)propanehydrazide hydrochloride] | IC50 (CtPilB): 1060 nM; Inhibition of apyrase ATPase activity (apyrase): no significant difference |
| 92 ± 5 | 55 ± 8 | NCC(=O)N/N=C/c1c(O)cccc1O [11a, (E)-2-Amino-N′-(2,6-dihydroxybenzylidene)acetohydrazide hydrochloride] | – |
| 84 ± 2 | 35 ± 9 | N[C@H](CO)C(=O)N/N=C/c1ccc(O)c(O)c1O [8j, (R,E)-2-Amino-3-hydroxy-N′-(2,3,4-trihydroxybenzylidene)propanehydrazide hydrochloride] | – |
| 84 ± 4 | – | N[C@H](CO)C(=O)N/N=C/c1cccc(O)c1O [8d, (R,E)-2-Amino-N′-(2,3-dihydroxybenzylidene)-3-hydroxypropanehydrazide hydrochloride] | – |
| 87 ± 4 | 26 ± 11 | C[C@@H](N)C(=O)N/N=C/c1c(O)cccc1O [11b, (R,E)-2-amino-N′-(2,6-dihydroxybenzylidene)propanehydrazide hydrochloride] | – |
| 18 ± 9 | – | N[C@H](CO)C(=O)N/N=C/c1cccc(O)c1 [8b, (R,E)-2-Amino-3-hydroxy-N′-(3-hydroxybenzylidene)propanehydrazide hydrochloride] | – |
| 23 ± 21 | – | N[C@H](CO)C(=O)N/N=C/c1ccccc1O [8a, (R,E)-2-Amino-3-hydroxy-N′-(2-hydroxybenzylidene)propanehydrazide hydrochloride] | – |
| 14 ± 4 | – | N[C@H](CO)C(=O)N/N=C/c1ccc(O)c(O)c1 [8i, (R,E)-2-Amino-N′-(3,4-dihydroxybenzylidene)-3-hydroxypropanehydrazide hydrochloride] | – |

Second part, the compound before the results:

| Compound | inhibition at 30 µM (CtPilB) [%] | inhibition at 3 µM (CtPilB) [%] | other results |
| --- | --- | --- | --- |
| N[C@H](CO)C(=O)N/N=C/c1ccc(O)cc1 [8c, (R,E)-2-Amino-3-hydroxy-N′-(4-hydroxybenzylidene)propanehydrazide hydrochloride] | 2 ± 3 | – | – |
| N[C@H](CO)C(=O)NNCc1cccc(O)c1O [7d, (R)-2-Amino-N′-(2,3-dihydroxybenzyl)-3-hydroxypropanehydrazide hydrochloride] | 78.2 ± 4 | 19 ± 12 | – |
| N[C@H](CO)C(=O)N/N=C/c1ccc(O)cc1O [8e, (R,E)-2-Amino-N′-(2,4-dihydroxybenzylidene)-3-hydroxypropanehydrazide hydrochloride] | 69 ± 10 | – | – |
| N[C@H](CO)C(=O)NNCc1c(O)cccc1O [7g, (R)-2-Amino-N′-(2,6-dihydroxybenzyl)-3-hydroxypropanehydrazide hydrochloride] | 74 ± 5 | 32 ± 12 | – |
| NC(CO)C(=O)NNCc1ccc(O)c(O)c1O (stereo not shown) [Benserazide, reference compound] | 80 ± 8 | 34 ± 10 | IC50 (CtPilB): 3680 nM; Inhibition of apyrase ATPase activity (apyrase): no significant difference |
| COc1cccc(O)c1/C=N/NC(=O)[C@H](N)CO [8h, (R,E)-2-Amino-3-hydroxy-N′-(2-hydroxy-6-methoxybenzylidene)propanehydrazide hydrochloride] | 67 ± 4 | – | – |
| COc1ccc(/C=N/NC(=O)[C@H](N)CO)c(OC)c1OC.Cl [8l, (R,E)-2-Amino-3-hydroxy-N′-(2,3,4-trimethoxybenzylidene)propanehydrazide hydrochloride] | – | – | Activity against PilB (in words) (CtPilB; screen at 3 and 30 μM): essentially had no activity |
| NNC(=O)[C@@H](N)CO [compound 4, (S)-2-Amino-3-hydroxypropanehydrazide dihydrochloride] | 27 ± 19 | – | – |
| Cl.N[C@H](CS)C(=O)N/N=C/c1c(O)cccc1O [11c, (S,E)-2-Amino-N′-(2,6-dihydroxybenzylidene)-3-mercaptopropanehydrazide hydrochloride] | 97 ± 11 | 90 ± 1 | IC50 (CtPilB): 580 nM; Potency relative to benserazide (CtPilB; ratio of IC50 values): 6 fold; Inhibition of apyrase ATPase activity (apyrase): no significant difference |
| N[C@H](CO)C(=O)NNCc1cc(O)ccc1O [7f, (R)-2-Amino-N′-(2,5-dihydroxybenzyl)-3-hydroxypropanehydrazide hydrochloride] | 45 ± 6 | – | – |
| N[C@H](CO)C(=O)N/N=C/c1c(O)cccc1O [8g, (R,E)-2-Amino-N′-(2,6-dihydroxybenzylidene)-3-hydroxypropanehydrazide hydrochloride] | 86 ± 3 | 65 ± 5 | IC50 (CtPilB; dose–response 0.01–50 μM, benserazide as control): 1320 nM |
